“Also recorded” adds a separate entry of the source.
Columns and labels:
F-TAR RNA = test: TentaGel bead fluorescence assay with F-TAR RNA; type: binding; conditions: peptide on TentaGel beads, fluorescence microscopy
[1] = test system: F-18S RNA (human A-site rRNA); test: TentaGel bead fluorescence assay with F-18S RNA; type: binding; conditions: peptide on TentaGel beads; fluorescence microscopy
How it was run: (§1)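 Peptide beads were washed free of DMF, blocked 3 h in SuperBlock (PBS, 0.05% Tween-20) and rinsed with water. About 10–12 beads were shaken with fluorescent probe for 24 h at 4 °C, with fresh probe added for repeated cycles. Beads were then water-washed and viewed by fluorescence microscopy. Peptide-free beads set background. Labelled RNAs were gel-purified (20% denaturing PAGE), stored in 10 mM HEPES pH 7.4 and renatured.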

[2] = TentaGel bead control with free fluorescein; type: binding; conditions: peptide on TentaGel beads; fluorescence microscopy
How it was run: as §1

[3] = test system: F-H69 (fluorescein-labeled Ψm^3ΨΨ); test: Quantum dot; type: binding, E. coli; conditions: Qdot analysis; 1 nM F-H69, 1 nM Qdot 655, 16 h at 4 °C
How it was run: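 F-H69 was pre-incubated 1 h at 4 °C with anti-fluorescein Qdot 655, then with beads 16 h at 4 °C. Washes: PBS, SuperBlock, then 0.005% TX-100. Per-bead Qdot (em 655 nm) and fluorescein (em 521 nm) pixel intensities (1–255) taken at predefined exposures. Peptide-free beads served as control.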

H69 RNA = conditions: relative to NQVANHQ-NH2 (1:1), ref [15b]; cited from earlier work
human H69 = conditions: relative to NQVANHQ-NH2; due to non-specific binding, ref [15b]; cited from earlier work

Row | Substance | on-bead interaction with F-TAR RNA (F-TAR RNA) | on-bead interaction with F-18S RNA [1] | on-bead interaction with free fluorescein [2] | bead intensity compared with STYTSVS beads [3] | on-bead interaction with F-TAR RNA (F-TAR RNA; listed as STYSTVS) | stoichiometry with H69 (H69 RNA) | selectivity with human H69 (human H69)
1 | NQVANHQ | did not show any interaction; also recorded: do not show any fluorescence | did not show any interaction; also recorded: do not show any fluorescence | do not show any fluorescence | higher than STYTSVS beads | – | – | –
2 | STYTSVS | with the exception those containing STYTSVS and F-TAR RNA | do not show any fluorescence | do not show any fluorescence | – | showed interaction | – | –
3 | neomycin | – | – | – | – | – | higher stoichiometries | lower selectivity with human H69
